Data on 29 molecules can be found in ChEMBL document CHEMBL1127618, “A novel nonpeptide HIV-1 protease inhibitor: elucidation of the binding mode and its application in the design of related analogs” (J Med Chem, 1994).

In the assay the target is Human immunodeficiency virus type 1 protease (Human immunodeficiency virus 1, UniProt Q72874). Kind of assay: Inhibition of HIV-1 protease. The procedure, abridged: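 HIV-1 protease at 6.0 nM final added to inhibitor plus 40 μM undecapeptide substrate H-His-Lys-Ala-Arg-Val-Leu-(p-NO2)Phe-Glu-Ala-Nle-Ser-NH2, 1.0% DMSO, in 80 mM NaOAc, 160 mM NaCl, 1.0 mM EDTA, 1.0 mM DTT, 0.1% PEG 8000, pH 4.7, 37 °C. Inhibitor at […]. After 5 min, quenched with 2% TFA. Substrate and product resolved by reversed-phase HPLC (A220). % control from % conversion gives IC50.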
Turning to `O=c1oc2ccccc2c(O)c1CCCOCc1ccccc1`, the IC50 (usually the concentration that gives 50% inhibition) is 38 µM. This counts as double-digit micromolar.
As for `O=c1oc2ccccc2c(O)c1CCCN(Cc1ccccc1)c1ccccc1`, the figure is 13 µM; as for `O=c1c(CCCOc2cccc(CO)c2)c(O)oc2ccccc12`, 2.3 µM.
As for `O=c1oc2ccccc2c(O)c1CCCN(c1ccccc1)c1ccc(F)cc1`, the figure is 5.5 µM.
With `O=c1oc2ccccc2c(O)c1CCCOc1cccc(Cl)c1` the figure was 1.4 µM.
As for `CCOC(=O)c1cccc(OCCCc2c(O)oc3ccccc3c2=O)c1`, the IC50 was found to be 1.4 µM.
As for `COc1ccc(CCCCc2c(O)oc3ccccc3c2=O)cc1`, the figure is more than 100 µM; as for `COc1ccccc1CCCCc1c(O)c2ccc(O)cc2oc1=O`, 0.52 µM; as for `O=c1oc2ccccc2c(O)c1CCCCc1ccccc1`, 110 µM.
With `O=c1c(CCCO)c(O)oc2ccccc12` the figure was 86 µM; with `O=c1oc2ccccc2c(O)c1CCCCOc1ccccc1`, more than 100 µM; with `O=c1oc2ccccc2c(O)c1CCCOc1ccccc1`, 2.3 µM.
With `O=c1oc2ccccc2c(O)c1CCCOc1cccc([N+](=O)[O-])c1` the figure was 4 µM; with `O=c1oc2ccccc2c(O)c1CCCSc1ccccc1`, 26 µM.
In turn, `O=c1oc2ccccc2c(O)c1CCOc1ccccc1` returned an IC50 of 53 µM.
As for `O=c1[nH]c2ccccc2c(O)c1CCCOc1ccccc1`, the figure is more than 200 µM.
Take `O=c1oc2ccccc2c(O)c1SCCOc1ccccc1`: the concentration for half-maximal inhibition (IC50) came out at 24 µM.
As for `O=c1c(CC/C(=N/O)c2ccccc2)c(O)oc2ccccc12`, the figure is 71 µM; as for `COc1ccccc1CCCCc1c(O)oc2ccccc2c1=O`, 1.7 µM.
With `COc1ccccc1OCCCc1c(O)oc2ccccc2c1=O` the figure was 44 µM; with `O=c1oc2ccccc2c(O)c1CCOCc1ccccc1`, 4 µM; with `COc1ccccc1CCCCc1c(O)oc2cc(OCc3ccccc3)ccc2c1=O`, more than 100 µM.
With `O=C(O)c1cccc(OCCCc2c(O)oc3ccccc3c2=O)c1` the figure was 7 µM; with `N#Cc1cccc(OCCCc2c(O)c3ccccc3oc2=O)c1`, 0.67 µM; with `O=c1oc2ccccc2c(O)c1CCCOC1CCCCC1`, 32 µM.
Regarding `O=C(CCc1c(O)c2ccccc2oc1=O)c1ccccc1`, the IC50 was 90 µM. Against the preceding molecule, the IC50 is about 2.8-fold higher.
As for `NC(=O)c1cccc(OCCCc2c(O)oc3ccccc3c2=O)c1`, the figure is 3.9 µM; as for `Nc1cccc(OCCCc2c(O)oc3ccccc3c2=O)c1`, 6.4 µM.
Molecule `COc1ccc2c(O)c(CCCCc3ccccc3OC)c(=O)oc2c1` came in with an IC50 of 3.3 µM. This IC50 lies about 1.9-fold lower than the previous one.
